The text below walks through data of ChEMBL document CHEMBL3244352, “Synthesis and analgesic activity of some spiro[dibenz[b,f]oxepin-10,4'-piperidine] derivatives” (J Med Chem, 1979).

Series [1] concerns Mus musculus. Nature of the series: Analgesic activity in CD-1 Charles River mouse assessed as inhibition of phenyl-p-benzoquinine-induced writhing at 25 mg/kg, sc administered 15 to 90 mins prior to phenyl-p-benzoquinine challenge measured after 5 mins relative to control. Type of series: functional. The settings on record: route subcutaneous. The procedure, abridged: (§1)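 Male CD-1 Charles River mice (18-24 g), five per group, were given the drug 15, 30, 60 and 90 min before an injection of 0.125% phenyl-p-benzoquinone in 5% aqueous ethanol. The vehicle was distilled water with a few drops of Tween 80. Writhes were counted for 10 min, starting 5 min after the injection, with mice held singly in beakers. The read-out was percent inhibition of writhes versus vehicle-treated mice.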
(In general: An intraperitoneal irritant provokes the stretching counted in writhing tests.)

The test system of series [2] is Mus musculus. Nature of the series: Analgesic activity in CD-1 Charles River mouse at 25 mg/kg, sc measured for 15 to 60 mins by tail flick test relative to control. Type of series: functional. The note with it: route subcutaneous. The procedure, abridged:
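Male CD-1 mice, ten per group, were restrained and given an intense light-beam stimulus, and tail-flick latency was recorded. Two baseline readings were taken. Mice were excluded if their readings differed by more than 1 s or if including them would widen the group spread beyond 3 s. A cutoff was set from the baselines. Drug was given sc (vehicle 10 mL/kg), and mice were tested at 15, 30, 45 and 60 min. Responses beyond the cutoff counted as analgesia, reported as percent.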
On the technique in general: In hot-plate and tail-flick tests a longer latency is read as antinociception.

The test system of series [3] is Mus musculus. Nature of the series: Analgesic activity in po dosed CD-1 Charles River mouse assessed as inhibition of phenyl-p-benzoquinine-induced writhing administered 15 to 90 mins prior to phenyl-p-benzoquinine challenge measured after 5 mins. Type of series: functional.
The test system of series [4] is Mus musculus. Nature of the series: Ratio of ED50 for inhibition of phenyl-p-benzoquinine-induced writhing in po dosed CD-1 Charles River mouse to ED50 for inhibition of phenyl-p-benzoquinine-induced writhing in sc dosed CD-1 Charles River mouse. Type of series: functional. The procedure, abridged:
(§2)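 Writhing ED50s came from male CD-1 mice, ten per dose, tested at peak time after sc or po dosing, with four doses plus a vehicle control (water with Tween 80) in randomized order. Writhes were counted for 10 min, beginning 5 min after 0.125% phenyl-p-benzoquinone. ED50 was estimated by linear regression of percent inhibition, and ratios were formed from these ED50s.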

Series [5] has as its system Mus musculus. Put plainly: Potency index, ratio of propoxyphene ED50 to compound ED50 for inhibition of phenyl-p-benzoquinine-induced writhing in sc dosed CD-1 Charles River mouse. Type of series: functional. The procedure, abridged: as §2
The test system of series [6] is Mus musculus. Put plainly: Potency index, ratio of propoxyphene ED50 to compound ED50 for inhibition of phenyl-p-benzoquinine-induced writhing in po dosed CD-1 Charles River mouse. Type of series: functional. The procedure, abridged: as §2
The species entered for series [7] is Mus musculus. Nature of the series: animal or person. Type of series: functional. The note with it: CD-1 Charles River, sc.
The subject of series [8] is Mus musculus. Put plainly: Analgesic activity in CD-1 Charles River mouse assessed as inhibition of phenyl-p-benzoquinine-induced writhing at 25 mg/kg, po administered 15 to 90 mins prior to phenyl-p-benzoquinine challenge measured after 5 mins relative to control. Type of series: functional. The procedure, abridged: as §1
Series [9] has as its system Mus musculus. Nature of the series: Analgesic activity in po dosed CD-1 Charles River mouse measured for 15 to 60 mins by tail flick test relative to control. Type of series: functional.
Series [10] can be described thus: Ratio of ED50 for neurotoxicity in CD-1 Charles River mouse by rotarod test to ED50 for inhibition of phenyl-p-benzoquinine-induced writhing in CD-1 Charles River mouse. Type of series: toxicity, organism-based. The note with it: CD-1, mouse, in vivo; read-out: Ratio ED50.
In series [11] the test system is Mus musculus. Nature of the series: Analgesic activity in CD-1 Charles River mouse assessed as inhibition of phenyl-p-benzoquinine-induced writhing at 5 mg/kg, po administered 15 to 90 mins prior to phenyl-p-benzoquinine challenge measured after 5 mins relative to control. Type of series: functional. The procedure, abridged:
as §1

The subject of series [12] is Mus musculus. Nature of the series: Analgesic activity in sc dosed CD-1 Charles River mouse measured for 15 to 60 mins by tail flick test relative to control. Type of series: functional.

Take `C#CCN1CCC2(CC1)C(=O)c1cc(Cl)ccc1Oc1ccccc12`: the inhibition in vivo (commonly the percentage by which the read-out fell short of the control) at 25 mg/kg with Mus musculus [1] was 32%. In the series on Mus musculus [2], this molecule showed an Activity of 10%.

For `Br.C#CCN1CCC2(CC1)C(=O)c1ccccc1Oc1ccccc12`, the inhibition in vivo at 25 mg/kg in the series with Mus musculus [1] was 57%. The molecule also registered an Activity with Mus musculus [2] of 20%.

As to `Br.CN1CCC2(CC1)C(=O)c1cc(F)ccc1Oc1ccccc12`, the 50% effective dose (ED50) (commonly the midpoint of the dose-response relation) stood at 2 mg/kg in the series on Mus musculus [3] and 1.9 mg/kg in the series listed under Mus musculus [7]. In addition, the entries for the “Ratio ED50” value in the series on Mus musculus [4], with Mus musculus [5] and with Mus musculus [6] were 1, 2 and 10, respectively. Besides, the Activity in the series with Mus musculus [2] came to 30%.

As for `Br.O=C1c2ccccc2Oc2ccccc2C12CCNCC2`, the ED50 with Mus musculus [3] was found to be 7.5 mg/kg; in the series filed under Mus musculus [7] it was 1.7 mg/kg. Moreover, the “Ratio ED50” value in the series with Mus musculus [4] came out at 4.5. This molecule also showed an Activity in the series with Mus musculus [2] of 60%.

Consider `Br.O=C1c2ccccc2Oc2ccccc2C12CCN(CCCOc1ccccc1)CC2`, for which the inhibition in vivo at 25 mg/kg in the series on Mus musculus [1] turned out to be 55%. For the same molecule, the Activity in the series on Mus musculus [2] was found to be 20%.

For the molecule `Br.CCCN1CCC2(CC1)C(=O)c1cc(Cl)ccc1Oc1ccccc12`, in the series with Mus musculus [1], the inhibition in vivo at 25 mg/kg turned out to be 22%. Also, the Activity in the series with Mus musculus [2] is on record as 10%.

`CC(C)=CCN1CC[C@]2(C)c3cc(O)ccc3C[C@H]1[C@H]2C` [(+)-PENTAZOCINE] gave an ED50 in the series listed under Mus musculus [7] of 2.4 mg/kg.

For the molecule `Br.O=C(CCCN1CCC2(CC1)C(=O)c1cc(Cl)ccc1Oc1ccccc12)c1ccc(F)cc1`, the inhibition in vivo at 25 mg/kg with Mus musculus [1] is 49%. The Activity with Mus musculus [2] worked out at 20%.

Take `Br.O=C1c2ccccc2Oc2ccccc2C12CCN(CC1CC1)CC2`: the inhibition in vivo at 25 mg/kg in the series with Mus musculus [8] was 59%. This molecule also yielded an ED50 in the series listed under Mus musculus [7] of 6 mg/kg.

`Br.O=C1c2cc(Cl)ccc2Oc2ccccc2C12CCN(CC1CC1)CC2`: in the series with Mus musculus [1], the inhibition in vivo at 25 mg/kg is 31%. Further, in the series with Mus musculus [2], the Activity came to 0%.

For `CC(C)=CCN1CCC2(CC1)C(=O)c1cc(Cl)ccc1Oc1ccccc12`, in the series on Mus musculus [1], the inhibition in vivo at 25 mg/kg came to 42%.

For `Br.CN1CCC2(CC1)C(=O)c1ccccc1Oc1ccccc12`, the Activity in the series on Mus musculus [2] is on record as 13%. Moreover, the ED50 in the series listed under Mus musculus [7] came to 5.2 mg/kg.

`Br.O=C1c2ccccc2Oc2ccccc2C12CCN(CCc1ccccc1)CC2` returned an Activity in the series on Mus musculus [2] of 40%. The molecule also displayed an ED50 in the series listed under Mus musculus [7] of 21 mg/kg.

For the molecule `CCC(=O)O[C@](Cc1ccccc1)(c1ccccc1)[C@H](C)CN(C)C` [PROPOXYPHENE], the median effective dose (ED50) turned out to be 24.6 mg/kg in the series with Mus musculus [3] and 3.9 mg/kg in the series filed under Mus musculus [7]. In the series with Mus musculus [4], the “Ratio ED50” value is reported as 6.3.

Turning to `O=C1c2cc(Cl)ccc2Oc2ccccc2C12CCN(CCCOc1ccccc1)CC2`, the inhibition in vivo at 25 mg/kg with Mus musculus [1] is 54%. The molecule also returned an Activity in the series on Mus musculus [2] of 0%.

Consider `O=C1c2cc(Cl)ccc2Oc2ccccc2C12CCN(CCc1ccccc1)CC2`, for which the inhibition in vivo at 25 mg/kg in the series with Mus musculus [1] was 30%. The same molecule yielded an Activity with Mus musculus [2] of 0%.

In the series on Mus musculus [2], `Br.O=C1c2ccccc2Oc2ccccc2C12CCN(CCO)CC2` had an Activity of 40%. This molecule displayed an ED50 in the series filed under Mus musculus [7] of 2.8 mg/kg.

Regarding `Cl.O=C1c2cc(F)ccc2Oc2ccccc2C12CCNCC2`, the figures for the ED50 in the series with Mus musculus [9], with Mus musculus [3] and in the series listed under Mus musculus [7] were 51.4 mg/kg, 2.2 mg/kg and 1.6 mg/kg, respectively. In series [10], the selectivity ratio amounted to 17.6. Besides, the “Ratio ED50” value with Mus musculus [4] is listed as 1; in the series with Mus musculus [5], 2; with Mus musculus [6] it was 10. The Activity in the series on Mus musculus [2] stood at 75%.

In the case of `Br.O=C1c2cc(Cl)ccc2Oc2ccccc2C12CCN(CCO)CC2`, the Activity in the series on Mus musculus [2] amounted to 30%. For the same molecule, in the series filed under Mus musculus [7], the ED50 was determined as 7 mg/kg.

With `Br.O=C(CCCN1CCC2(CC1)C(=O)c1ccccc1Oc1ccccc12)c1ccc(F)cc1`, the Activity in the series with Mus musculus [2] was 60%. Also, the inhibition in vivo at 5 mg/kg in the series with Mus musculus [11] turned out to be 67%.

For the molecule `Br.C=CCN1CCC2(CC1)C(=O)c1cc(Cl)ccc1Oc1ccccc12`, the inhibition in vivo at 25 mg/kg in the series on Mus musculus [1] is 37%. The molecule further came in with an Activity in the series with Mus musculus [2] of 10%.

Molecule `CN1CC[C@]23c4c5ccc(O)c4O[C@H]2[C@@H](O)C=C[C@H]3[C@H]1C5.CN1CC[C@]23c4c5ccc(O)c4O[C@H]2[C@@H](O)C=C[C@H]3[C@H]1C5.O=S(=O)(O)O` yielded an ED50 in the series listed under Mus musculus [7] of 0.36 mg/kg.

As for `Br.O=C1c2cc(Cl)ccc2Oc2ccccc2C12CCNCC2`, the figures for the median effective dose (ED50) in the series on Mus musculus [3], in the series listed under Mus musculus [7] and with Mus musculus [12] were 7.7 mg/kg, 3.7 mg/kg and 12 mg/kg, respectively. In the series on Mus musculus [4], the “Ratio ED50” value stood at 2.

Turning to `Br.CCN1CCC2(CC1)C(=O)c1cc(Cl)ccc1Oc1ccccc12`, in the series on Mus musculus [1], the inhibition in vivo at 25 mg/kg worked out at 67%. The same molecule yielded an Activity with Mus musculus [2] of 0%.

Consider `Br.CN1CCC2(CC1)C(=O)c1cc(Cl)ccc1Oc1ccccc12`, for which the 50% effective dose (ED50) with Mus musculus [3] worked out at 5.2 mg/kg; in the series listed under Mus musculus [7], 3.5 mg/kg; in the series on Mus musculus [12], 13.2 mg/kg. Further, the “Ratio ED50” value in the series with Mus musculus [4] is given as 1.5.
